The values below come from ChEMBL document CHEMBL2169742, “Design, synthesis, and biological evaluation of novel transrepression-selective liver X receptor (LXR) ligands with 5,11-dihydro-5-methyl-11-methylene-6H-dibenz[b,e]azepin-6-one skeleton” (J Med Chem, 2012).

The source made the active and inactive calls. The rule behind the calls is not given here.

The target of data set [1] is T1, Oxysterols receptor LXR-alpha (Homo sapiens, UniProt Q13133).
T1 sequence (Q13133 whole entry): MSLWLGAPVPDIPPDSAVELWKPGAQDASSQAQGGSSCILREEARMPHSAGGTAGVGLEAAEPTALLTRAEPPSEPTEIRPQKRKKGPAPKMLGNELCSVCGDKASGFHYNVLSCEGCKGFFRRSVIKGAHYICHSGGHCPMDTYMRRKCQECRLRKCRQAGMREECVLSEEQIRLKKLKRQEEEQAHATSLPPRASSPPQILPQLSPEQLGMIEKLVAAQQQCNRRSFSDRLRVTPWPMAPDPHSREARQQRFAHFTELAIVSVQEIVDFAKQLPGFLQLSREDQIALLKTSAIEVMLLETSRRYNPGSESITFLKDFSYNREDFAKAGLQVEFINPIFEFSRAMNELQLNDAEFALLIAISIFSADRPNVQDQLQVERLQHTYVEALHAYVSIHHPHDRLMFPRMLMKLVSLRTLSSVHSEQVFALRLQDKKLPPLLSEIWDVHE
Briefly: Transactivational antagonist activity at human LXRalpha transfected in HEK293 cells expressing CMX-Gal4N assessed as inhibition of T1317-induced luciferase activity after 16 hrs by reporter gene assay. The format is functional, cell-based. In general terms: In a reporter assay the amount or activity of a reporter protein is the signal.

The target of data set [2] is T2, Oxysterols receptor LXR-beta (Homo sapiens, UniProt P55055).
T2 sequence (P55055 whole entry): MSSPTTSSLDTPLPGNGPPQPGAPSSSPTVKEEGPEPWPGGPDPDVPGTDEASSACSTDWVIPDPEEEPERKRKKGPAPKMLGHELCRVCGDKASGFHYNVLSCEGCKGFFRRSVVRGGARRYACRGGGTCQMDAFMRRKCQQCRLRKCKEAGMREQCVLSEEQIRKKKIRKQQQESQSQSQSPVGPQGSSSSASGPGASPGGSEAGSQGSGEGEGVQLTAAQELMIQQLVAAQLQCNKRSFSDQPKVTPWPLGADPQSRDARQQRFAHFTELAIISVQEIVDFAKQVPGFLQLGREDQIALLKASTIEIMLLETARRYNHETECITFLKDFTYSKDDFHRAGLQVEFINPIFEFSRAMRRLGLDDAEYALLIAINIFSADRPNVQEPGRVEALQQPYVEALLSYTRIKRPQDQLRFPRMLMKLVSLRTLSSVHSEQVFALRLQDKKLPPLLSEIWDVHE
Briefly: Transactivational agonist activity at human LXRbeta transfected in HEK293 cells expressing CMX-Gal4N assessed as luciferase activity at 30 uM after 16 hrs by reporter gene assay. The format is cell-based. As to conditions: hek293, 16 h.

The target of data set [3] is T3, Oxysterols receptor LXR-alpha (Homo sapiens) (UniProt Q13133).
T3 sequence (whole entry): T1 sequence (Q13133 whole entry)
The experiment in a line: Transactivational antagonist activity at human LXRalpha transfected in HEK293 cells coexpressing CMX-Gal4N-SMRT assessed as SMRT recruitment after 16 hrs by reporter gene assay. The data set is classed as functional, cell-based. The method in brief: (§1)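 Mammalian two-hybrid in HEK293 cells by calcium phosphate cotransfection: CMX-VP16N-hLXRα, Gal4N-fused SRC1, DRIP205, NCoR or SMRT (15 ng), tk-MH100×4-luc (50 ng) and CMX-β-gal (10 ng). Compound or DMSO added 8 h after transfection for 16 h. Luciferase was normalized to β-galactosidase, in triplicate.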

Data set [4] has as its target T1, Oxysterols receptor LXR-alpha. The experiment in a line: Transactivational agonist activity at human LXRalpha transfected in HEK293 cells coexpressing CMX-Gal4N-SRC1 assessed as SRC1 recruitment at 10 uM after 16 hrs by mammalian two-hybrid assay. The format is cell-based. Particulars: hek293, 16 h. A digest of the protocol:
as §1

In data set [5] the target is T4, Retinoic acid receptor RXR-alpha (Homo sapiens) (UniProt P19793).
T4 sequence (whole entry): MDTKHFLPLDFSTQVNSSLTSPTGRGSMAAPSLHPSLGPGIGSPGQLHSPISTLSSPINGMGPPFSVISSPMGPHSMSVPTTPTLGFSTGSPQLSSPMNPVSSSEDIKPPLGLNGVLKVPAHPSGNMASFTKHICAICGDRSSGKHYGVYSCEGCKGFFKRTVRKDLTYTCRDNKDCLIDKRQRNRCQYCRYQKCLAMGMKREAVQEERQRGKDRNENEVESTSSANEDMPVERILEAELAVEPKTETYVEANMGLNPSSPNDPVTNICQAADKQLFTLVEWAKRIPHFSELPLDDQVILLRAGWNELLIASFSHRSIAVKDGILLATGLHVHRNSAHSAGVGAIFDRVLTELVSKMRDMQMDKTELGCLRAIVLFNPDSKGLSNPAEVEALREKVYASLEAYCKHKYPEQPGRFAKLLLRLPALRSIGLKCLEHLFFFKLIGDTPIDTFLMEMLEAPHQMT
The experiment in a line: Agonist activity at human Gal4-fused RXRalpha assessed as luciferase activity at 0.1 to 10 uM by reporter gene assay. The data set is classed as functional.

Data set [6] concerns the target T1, Oxysterols receptor LXR-alpha. The experiment in a line: Transactivational agonist activity at human LXRalpha transfected in HEK293 cells coexpressing CMX-Gal4N-DRIP205 assessed as DRIP205 recruitment at 10 uM after 16 hrs by mammalian two-hybrid assay. The format is cell-based. Particulars: hek293, 16 h. A digest of the protocol:
as §1

The subject of data set [7] is Peritoneal macrophage cell. Briefly: Inhibition of LPS-induced IL-6 mRNA expression in LXRalpha-deficient C57BL/6J mouse peritoneal macrophages at 10 uM incubated for 6 hrs prior to LPS-challenge measured after 18 hrs by RT-PCR analysis. The format is functional, cell-based. The method in brief:
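Thioglycollate-elicited peritoneal macrophages (wild-type C57BL/6J or LXRα-null, 8–10 weeks) were plated at 4 × 10⁶/well and pretreated with compound 6 h before LPS 100 ng/mL. Cells were harvested after 18 h. il-6 and il-1β mRNA were measured by real-time quantitative PCR, normalized to GAPDH.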

In data set [8] the test system is Peritoneal macrophage cell. Briefly: Inhibition of LPS-induced IL-6 production in LXRalpha,LXRbeta-deficient C57BL/6J mouse peritoneal macrophages at 10 uM incubated for 6 hrs prior to LPS-challenge measured after 18 hrs by ELISA. The format is functional, cell-based. The method in brief: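 Thioglycollate-elicited peritoneal macrophages came from 8–10-week LXRα/β-null mice on C57BL/6J background, harvested 4 days post-injection. They were adhered, rested 24 h and plated at 2 × 10⁵/well, then pretreated with compound 6 h before LPS 10 ng/mL. Supernatant mIL-6 was measured by ELISA after 18 h; means ± SE of ≥3 independent measurements, ANOVA.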

Data set [9] addresses T4, Retinoic acid receptor RXR-alpha (Homo sapiens). Briefly: Antagonist activity at human Gal4-fused RXRalpha assessed as inhibition of SR11215-induced luciferase activity at 0.1 to 10 uM by reporter gene assay. The format is functional.

One may read the IC50 as the point on the concentration scale where inhibition reaches its midpoint. Regarding `C=C1c2ccccc2C(=O)N(C)c2ccc(CC)cc21`, the IC50 in data set [1] is greater than 30 µM. In addition, the Activity result in [2] was “Not Active”; in data set [3] it was “Dose-dependent effect”; in data set [4] it was “Non-toxic”; in data set [6] it was “Non-toxic”. The outcome in data set [5] was inactive. Also, the inhibition entry in data set [7], in data set [8] and in [9] was “inactive” each time.
